Results as given in PMC7826400 (Proceedings of the National Academy of Sciences of the …, 2021).
Read-outs that look alike come from different tables or passages of the source.

How the values were obtained:
MdCMS_1 = test: DTNB endpoint assay, Lineweaver-Burk; assay type: biochemical, Malus domestica; conditions: read-out: Km ± SE
Summary of the method: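 Recombinant apple enzyme expressed in E. coli BL21 (ORF with or without putative chloroplast transit peptide) and purified. Activity measured by DTNB (Ellman's reagent) endpoint assay. Acetyl-CoA was varied with pyruvate held saturating at 10 mM. Absorbance was corrected against an identical mixture lacking α-ketoacid. Km was obtained by regression of Lineweaver–Burk plots, with two to three replications per regression.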

MdIPMS2 [1] = target: T1, MdIPMS2 (Malus domestica, UniProt A0A498KQL4); test: DTNB endpoint assay, feedback inhibition; assay type: biochemical; conditions: read-out: % inhibition at 0.05 mM
T1 sequence (A0A498KQL4 64-634): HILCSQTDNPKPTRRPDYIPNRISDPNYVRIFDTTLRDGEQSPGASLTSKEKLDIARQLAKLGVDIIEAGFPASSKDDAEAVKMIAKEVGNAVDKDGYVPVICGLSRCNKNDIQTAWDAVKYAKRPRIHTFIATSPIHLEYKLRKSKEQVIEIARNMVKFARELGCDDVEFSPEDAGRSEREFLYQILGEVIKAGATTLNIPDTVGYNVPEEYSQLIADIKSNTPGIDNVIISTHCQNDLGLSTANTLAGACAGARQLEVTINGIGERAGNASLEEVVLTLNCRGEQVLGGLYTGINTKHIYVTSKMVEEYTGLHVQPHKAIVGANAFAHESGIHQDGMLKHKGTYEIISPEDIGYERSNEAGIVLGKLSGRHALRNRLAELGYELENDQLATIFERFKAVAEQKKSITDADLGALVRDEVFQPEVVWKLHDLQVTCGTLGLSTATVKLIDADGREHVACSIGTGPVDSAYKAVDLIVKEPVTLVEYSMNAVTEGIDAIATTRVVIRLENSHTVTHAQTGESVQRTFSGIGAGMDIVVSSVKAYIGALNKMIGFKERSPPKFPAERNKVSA

MdIPMS1 [2] = target: T2, MdIPMS1 (Malus domestica, UniProt A0A498I0D3); test: DTNB endpoint assay, feedback inhibition; assay type: biochemical; conditions: read-out: % inhibition at 0.05 mM
T2 sequence (A0A498I0D3 59-236): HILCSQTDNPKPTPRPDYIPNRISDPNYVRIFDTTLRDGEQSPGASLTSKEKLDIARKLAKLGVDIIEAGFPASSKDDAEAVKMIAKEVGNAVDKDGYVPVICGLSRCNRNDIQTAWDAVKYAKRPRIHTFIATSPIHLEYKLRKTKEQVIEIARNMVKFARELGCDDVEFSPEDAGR
T2 sequence (A0A498I0D3 250-642): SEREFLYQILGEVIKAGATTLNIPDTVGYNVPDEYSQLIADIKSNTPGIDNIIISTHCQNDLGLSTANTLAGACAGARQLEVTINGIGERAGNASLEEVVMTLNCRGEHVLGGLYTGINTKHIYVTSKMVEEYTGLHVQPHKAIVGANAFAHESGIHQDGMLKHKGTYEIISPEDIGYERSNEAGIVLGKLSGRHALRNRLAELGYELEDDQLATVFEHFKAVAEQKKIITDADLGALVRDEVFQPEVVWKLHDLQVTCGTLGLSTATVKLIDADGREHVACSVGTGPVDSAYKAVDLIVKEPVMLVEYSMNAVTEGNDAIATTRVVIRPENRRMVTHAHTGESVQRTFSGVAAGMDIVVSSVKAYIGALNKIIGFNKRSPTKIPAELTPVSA

MdIPMS1 [3] = target: T2, MdIPMS1; test: DTNB endpoint assay, feedback inhibition; assay type: biochemical; conditions: 10 mM α-ketoisovalerate; threonine range 0 to 10 mM
MdIPMS2 [4] = target: T1, MdIPMS2; test: DTNB endpoint assay, feedback inhibition; assay type: biochemical; conditions: 10 mM α-ketoisovalerate; threonine range 0 to 10 mM

CC(=O)SCCNC(=O)CCNC(=O)[C@H](O)C(C)(C)COP(=O)(O)OP(=O)(O)OC[C@H]1O[C@@H](n2cnc3c(N)ncnc32)[C@H](O)[C@@H]1OP(=O)(O)O [Acetyl-CoA]
Km (MdCMS_1; saturating (10 mM) pyruvate): 6.6 ± 0.9 µM

CC(=O)C(=O)O [Pyruvate]
Km (MdCMS_1; co-substrate acetyl-CoA): 2450 µM

CC(C)C[C@H](N)C(=O)O [leucine]
inhibition at 50 µM (MdIPMS2 [1]): 70% | inhibition at 50 µM (MdIPMS1 [2]): 40%

C[C@@H](O)[C@H](N)C(=O)O [threonine]
% inhibition (MdIPMS1 [3]): both MdIPMS proteins were inhibited by elevated levels of threonine | % inhibition (MdIPMS2 [4]): both MdIPMS proteins were inhibited by elevated levels of threonine

CCC(=O)C(=O)O [α-Ketobutyrate]
Km (MdCMS_1; co-substrate acetyl-CoA): 3560 µM
